Assay results: ChEMBL document CHEMBL1124301, “Enantioselectivity of muscarinic antagonists. 2,2-Dicyclohexyl-5-[(dimethylamino)methyl]-1,3-oxathiolane methiodides and related 3-oxides” (J Med Chem, 1988)
“And” between values parts separate entries of the source, which are not always exact repeats. Identical values can stand only once.

Columns and labels:
[1] = target: Muscarinic acetylcholine receptor; test: Antagonist activity against Muscarinic acetylcholine receptor of rat bladder; type: functional
Outline: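 Longitudinal bladder strip (2 mm wide, urethra to apex) in PSS at 37 °C, recorded isometrically, equilibrated 30 min. Carbachol dose-response curves run at 30-min intervals, with the second taken as control. After 30 min antagonist incubation, the curve was repeated.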

[2] = target: Muscarinic acetylcholine receptor; test: Antagonist activity against Muscarinic acetylcholine receptor of guinea pig heart.; type: functional, Cavia porcellus
[3] = target: Muscarinic acetylcholine receptor; test: Antagonist activity against Muscarinic acetylcholine receptor of guinea pig ileum; type: functional, tissue-based, Cavia porcellus
[4] = target: Muscarinic acetylcholine receptor; test: Antagonist activity against Muscarinic acetylcholine receptor of guinea pig heart; type: functional, Cavia porcellus

SMILES	pA2 [1]	pA2 [2]	pA2 [3]	pA2 [4]
C[N+](C)(C)C[C@@H]1C[S@@+]([O-])C(C2CCCCC2)(C2CCCCC2)O1.[I-] (racemic)	6.03	6.77 and 6.63	6.24	
C[N+](C)(C)C[C@@H]1C[S@+]([O-])C(C2CCCCC2)(C2CCCCC2)O1.[I-] (racemic)	5.99	6.27 and 6.06	6.4	
C[N+](C)(C)C[C@@H]1CSC(C2CCCCC2)(C2CCCCC2)O1.[I-] (racemic)	6.26	6.38	6.95	6.12
C[N+](C)(C)C[C@@H]1CSC(C2CCCCC2)(C2CCCCC2)O1.[I-] (stereo in doubt; (+)-2)	6.28	6.37 and 6.42	6.98	
C[N+](C)(C)C[C@@H]1C[S@@+]([O-])C(C2CCCCC2)(C2CCCCC2)O1.[I-] (stereo in doubt; (+)-4)	5.51	5.55 and 5.4	5.81	
C[N+](C)(C)C[C@@H]1C[S@+]([O-])C(C2CCCCC2)(C2CCCCC2)O1.[I-] (stereo in doubt; (+)-6)	6.27	6.45 and 6.31	6.32	
C[N+](C)(C)C[C@@H]1CSC(C2CCCCC2)(C2CCCCC2)O1.[I-] (stereo in doubt; (-)-2)	6.34	6.02 and 6.05	6.92	
C[N+](C)(C)C[C@@H]1C[S@@+]([O-])C(C2CCCCC2)(C2CCCCC2)O1.[I-] (stereo in doubt; (-)-4)	6.36	6.79 and 6.65	6.69	
C[N+](C)(C)C[C@@H]1C[S@+]([O-])C(C2CCCCC2)(C2CCCCC2)O1.[I-] (stereo in doubt; (-)-6)	5.48	5.61 and 5.59	5.92	
